# Measured values pooled from the literature.
# Protocols differ between the studies behind these lines.
# Organism: Staphylococcus epidermidis
# Effect on: microbial growth
Structure (SMILES),test,test system,conditions,endpoint,result
Cc1ccc2[nH]nc(-c3nnc(Nc4ccc(C)c(C)c4)s3)c2c1,,ATCC12228,,MIC,172 µg/mL
CCn1cc(C(=O)O)c(=O)c2cc(F)c(N3CCNCC3)cc21,,,clinical isolate,MIC,0.2 µg/mL
C=C[C@]1(C)C[C@@H](OC(=O)CS[C@@H]2C[C@H]3CC[C@@H](C2)N3C)[C@]2(C)[C@H](C)CC[C@]3(CCC(=O)[C@H]32)[C@@H](C)[C@@H]1O,,,clinical isolate,MIC90,0.0625 µg/mL
Cc1ccc2[nH]nc(-c3nnc(Nc4ccc(F)cc4Cl)s3)c2c1,,ATCC12228,,MIC,118 µg/mL
CN[C@H](CC(C)C)C(=O)N[C@H]1C(=O)N[C@@H](CC(N)=O)C(=O)N[C@H]2C(=O)N[C@H]3C(=O)N[C@H](C(=O)N[C@H](C(=O)O)c4cc(O)cc(O)c4-c4cc3ccc4O)[C@H](O)c3ccc(c(Cl)c3)Oc3cc2cc(c3O[C@@H]2O[C@H](CO)[C@@H](O)[C@H](O)[C@H]2O[C@H]2C[C@](C)(N)[C@H](O)[C@H](C)O2)Oc2ccc(cc2Cl)[C@H]1O,,,clinical isolate,MIC,0.78 µg/mL
CN[C@H](CC(C)C)C(=O)N[C@H]1C(=O)N[C@@H](CC(N)=O)C(=O)N[C@H]2C(=O)N[C@H]3C(=O)N[C@H](C(=O)N[C@H](C(=O)O)c4cc(O)cc(O)c4-c4cc3ccc4O)[C@H](O)c3ccc(c(Cl)c3)Oc3cc2cc(c3O[C@@H]2O[C@H](CO)[C@@H](O)[C@H](O)[C@H]2O[C@H]2C[C@](C)(N)[C@H](O)[C@H](C)O2)Oc2ccc(cc2Cl)[C@H]1O,broth dilution,,clinical isolate,MIC50,1 µg/mL
CNC(C)C1CCC(N)C(OC2C(N)CC(N)C(OC3OCC(C)(O)C(NC)C3O)C2O)O1 (stereo not shown),broth dilution,,,MIC,1 µg/mL
Cc1ccc2[nH]nc(-c3nnc(Nc4ccc(Cl)c(Cl)c4)s3)c2c1,,ATCC12228,,MIC,187 µg/mL
CC[C@H]1OC(=O)[C@H](C)[C@@H](O[C@H]2C[C@@](C)(OC)[C@@H](O)[C@H](C)O2)[C@H](C)[C@@H](O[C@@H]2O[C@H](C)C[C@H](N(C)C)[C@H]2O)[C@](C)(O)C[C@@H](C)/C(=N\OCOCCOC)[C@H](C)[C@@H](O)[C@]1(C)O,,MRSE,clinical isolate,MIC90,> 128 µg/mL
Cc1c2c(nn1C)CSCc1cc(n(C)n1)CSc1cc(c3ccccc3c1)OCCCc1c(C(=O)O)n(C)c3c-2c(Cl)ccc13,broth dilution,,clinical isolate,MIC50,12.5 µM
